This is an account of results in ChEMBL document CHEMBL5331102, “Novel S1R agonists counteracting NMDA excitotoxicity and oxidative stress: A step forward in the discovery of neuroprotective agents” (Eur J Med Chem, 2023).

Data set [1] addresses Glutamate [NMDA] receptor (Homo sapiens) (UniProt Q05586+Q12879+Q13224+O15399+O60391+Q14957+Q8TCU5). In words: Displacement of [3H]CGP39653 from human NMDAR at 25 nM by scintillation counting analysis. It counts as protein-complex assay. The method in brief:
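NMDA receptor binding with [3H]CGP39653 (5 nM) as radioligand, test compound at 25 nM; displacement read by scintillation counting and reported as % inhibition of control specific binding.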
On the technique in general: In a radioligand displacement assay an active substance lowers the binding of a labelled ligand.

Data set [2] deals with Sigma non-opioid intracellular receptor 1 (Homo sapiens, UniProt Q99720). In words: Displacement of [3H]-(+)-pentazocine from sigma 1 receptor (unknown origin) assessed as inhibition constant by scintillation counting analysis. The method in brief:
(§1)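 Radioligand displacement at S1R with [3H](+)pentazocine (15 nM) and at S2R with [3H]DTG (25 nM); S2R assay includes 1 μM cold (+)pentazocine to mask S1R sites. Bound radioactivity counted by scintillation. IC50 and Hill slope from non-linear Hill fit of competition curves; Ki by Cheng–Prusoff using radioligand concentration and KD from Scatchard plot.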

In data set [3] the target is Sigma intracellular receptor 2 (Homo sapiens, UniProt Q5BJF2). Nature of the data set: Displacement of [3H]DTG from sigma 2 receptor (unknown origin) assessed as inhibition constant by scintillation counting analysis. The method in brief:
as §1

Data set [4] deals with PC-12. In words: Cytotoxicity against rat PC12 cells assessed as reduction in cell viability at <1 uM incubated for 24 hrs by MTT assay. The note with it: pc-12, 24 h. It counts as toxicity, cell-based. Background: Tetrazolium assays rely on reduction of a dye to a coloured formazan, in cell work by metabolically active cells.
Data set [5] deals with PC-12. Nature of the data set: Neuroprotective activity in rat PC12 cells assessed as induction of NGF-mediated neurite outgrowth at 0.5 uM by neurite outgrowth assay (Rvb=26 +/- 4%). Format: functional. The gist of the method: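 PC12 cells stimulated with NGF (2.5 nM) and treated with compound up to 5 μM, alone or after pre-treatment with S1R antagonist NE-100 (3 μM); read-out is percentage of cells bearing neurite sprouts; mean ± SEM of three independent experiments.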

The subject of another data set is PANC-1. Nature of the data set: Cytotoxicity against human PANC-1 cells assessed as reduction in cell survival rate at 100 uM incubated for 48 to 72 hrs by MTT assay. Format: toxicity, cell-based. The note with it: panc-1, 100 µM, time 48-72 hrs. The method in brief: (§2)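 Cancer lines grown in Ham's F-12K or DMEM with 10% FBS, used in exponential growth; seeded 2500 cells/well, exposed to 0.1–100 μM for 24, 48 and 72 h continuous. Viability by CellTiter 96 AQueous One (tetrazolium) absorbance at 490 nm; three independent experiments in quadruplicate, % survival vs untreated.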

In a further data set the test system is LoVo. Nature of the data set: Cytotoxicity against human LoVo cells assessed as reduction in cell survival rate at 100 uM incubated for 48 to 72 hrs by MTT assay. The note with it: time 48-72 hrs. It counts as toxicity, cell-based. The method in brief: as §2
A short description of data set [6]: Thermodynamic solubility of the compound in HC1/KCl buffer at pH 1.2 incubated for 24 hrs. To be noted: HCl/KCl buffer, read-out: Therm_solubility. Format: physicochemical. The method in brief: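 10 mM DMSO stock diluted 1:100 into buffer (HCl/KCl pH 1.2; KH2PO4/NaOH pH 6.8; KH2PO4/Na2HPO4 pH 7.4), 1% v/v DMSO final; shaken 24 h at 1200 rpm, filtered through 0.45 μm polycarbonate membrane, filtrate diluted 1:1 with MeOH and analysed.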

A short description of data set [7]: Toxicity in Zebrafish embryos assessed as morphological abnormality at 0.1 to 50 uM incubated for 5 days by Teratogenic test. To be noted: in vivo, 120 h, dose 0.1-50 µM, time 5 day. More on the design: species or system Danio rerio, Embryo. The method in brief: (§3)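 Tg(GFAP:GFP) zebrafish embryos from 2 female × 1 male matings, 8 embryos per control or concentration, exposed from 1 h post-fertilization and kept at 28 °C for about 5 days without medium change. At 5 dpf (120 h) mortality and developmental abnormalities (tail shape, heart, pigmentation) were scored, with morphology given a severity score.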

Data set [8] can be described thus: Toxicity in Zebrafish embryos assessed as normal and vital phenotype at 0.1 to 1 uM incubated for 5 days by Teratogenic test. Further details: species or system Danio rerio, Embryo. The note with it: in vivo, 120 h, dose 0.1-1 µM, time 5 day. The method in brief: (§4)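 Tg(GFAP:GFP) zebrafish embryos, 8 per group, exposed from 1 h post-fertilization to increasing compound concentrations at 28 °C for about 5 days without medium change; mortality, developmental defects and morphology score assessed at 5 dpf.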

The nature of data set [9]: Toxicity in Zebrafish embryos assessed as decrease in embryo vitality rate at 10 to 50 uM incubated for 5 days by Teratogenic test. Further details: species or system Danio rerio. To be noted: in vivo, 120 h, dose 10-50 µM, time 5 day. The gist of the method:
as §3

The nature of data set [10]: Toxicity in Zebrafish embryos assessed as morphological abnormality by observing poor pigmentation at 10 uM incubated for 5 days by Teratogenic test. Further details: species or system Danio rerio, Embryo. The note with it: in vivo, 120 h, time 5 day. The method in brief: as §4
The nature of data set [11]: Toxicity in Zebrafish embryos assessed as morphological abnormality by observing inflated swim bladder at 10 uM incubated for 5 days by Teratogenic test. To be noted: in vivo, 120 h, time 5 day. It counts as tissue-based, Danio rerio, Embryo. The gist of the method: as §4
The nature of data set [12]: Toxicity in Zebrafish embryos assessed as morphological abnormality by observing oedema at 10 uM incubated for 5 days by Teratogenic test. Further details: species or system Danio rerio, Embryo. To be noted: in vivo, 120 h, time 5 day. The method in brief: as §4
The subject of a further data set is SH-SY5Y. In words: Cytotoxicity against human SH-SY5Y cells assessed as cell viability at 100 uM incubated for 72 hrs by MTT assay.
Data set [13] concerns PC-12. Nature of the data set: Cytotoxicity against rat PC12 cells assessed as reduction in cell viability at <5 uM incubated for 24 hrs by MTT assay. Format: toxicity, cell-based. To be noted: pc-12, 24 h.

Structures are written as SMILES. Values after ≈ are worked out from the molar mass of the structure shown. Some results are limits rather than exact numbers.

Sigma non-opioid intracellular receptor 1, sequence (Q99720 whole entry): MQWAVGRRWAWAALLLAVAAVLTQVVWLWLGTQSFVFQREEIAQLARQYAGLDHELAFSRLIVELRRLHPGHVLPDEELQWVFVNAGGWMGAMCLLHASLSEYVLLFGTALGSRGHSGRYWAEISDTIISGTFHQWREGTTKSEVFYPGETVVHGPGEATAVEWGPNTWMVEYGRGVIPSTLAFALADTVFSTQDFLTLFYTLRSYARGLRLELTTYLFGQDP
Sigma intracellular receptor 2, sequence (Q5BJF2 whole entry): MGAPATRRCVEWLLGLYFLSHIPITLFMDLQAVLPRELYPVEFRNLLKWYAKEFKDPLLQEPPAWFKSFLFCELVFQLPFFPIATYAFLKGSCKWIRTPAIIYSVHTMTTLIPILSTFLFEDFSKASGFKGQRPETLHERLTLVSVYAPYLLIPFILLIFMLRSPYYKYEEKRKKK

As usually defined, the Ki is a measure of affinity in units of concentration, obtained from inhibition or displacement. For the compound `c1ccc(CC2CCN(CCOc3ccccc3)CC2)cc1`, the Activity in [1] is less than 11.9%; in the data set with PC-12 [4], “Non-Toxic”; in the data set with PC-12 [5] it was 37%; with PANC-1, 20%; with LoVo, 40%; in data set [7] it was “Toxic”. Besides, the Activity entry is listed as “Non-Toxic” in [8]; “Toxic” in [9]; “Toxic” in [10]; “Toxic” in data set [11]; “Toxic” in data set [12]; 76% with SH-SY5Y. Moreover, the Ki in [2] is 0.93 nM; in data set [3], 72 nM. Further, the solubility thermodynamic at 24 h in data set [6] came to 7800 µg/mL (≈ 26.4 mM).
As to `c1ccc(CC2CCN(CCCOc3ccccc3)CC2)cc1`, the Activity is less than 11.9% in [1]; “Non-Toxic” with PC-12 [13]; 20% in the data set on PANC-1; 40% in the data set with LoVo; “Toxic” in [7]; “Non-Toxic” in data set [8]. Further, the Activity entry in [9] is reported as “Toxic”; with SH-SY5Y, 82%. Also, the Ki in data set [2] was 1.1 nM; in data set [3], 88 nM. The solubility thermodynamic at 24 h in [6] amounted to 2800 µg/mL (≈ 9.05 mM).
